Measurements: ChEMBL document CHEMBL1921722, “In vitro and in vivo evaluation of select kahalalide F analogs with antitumor and antifungal activities” (Bioorg Med Chem, 2011)
Calls of active or inactive are those of the source.

Tests used:
ACHN = experiment: Cytotoxicity against human ACHN cells assessed as cell growth at 80 uM by sulforhodamine B assay relative to control; format: functional; details: read-out: Activity
Procedure, shortened: (§1)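 Run at NCI in the DTP 60-cell-line human tumor panel by standard procedure. Compounds were first screened at a single concentration, then tested at five tenfold-spaced concentrations. GI50 is the concentration reducing treated-cell growth to half that of untreated controls; TGI is the concentration completely halting growth.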

MDA-MB-435 [1] = experiment: Cytotoxicity against human MDA-MB-435 cells by sulforhodamine B assay; format: functional
Procedure, shortened: (§2)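 NCI Developmental Therapeutics Program 60-cell-line human tumor panel screen, run at NCI. A single-concentration pre-screen was followed by a five-concentration dose-response in 10-fold steps. GI50 is the concentration that reduces growth of treated cells to half that of untreated control cells. TGI is the concentration that completely halts growth.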

NCI-H226 = experiment: Cytotoxicity against human NCI-H226 cells by sulforhodamine B assay; format: functional; procedure, shortened: as §2
786-0 = experiment: Cytotoxicity against human 786-0 cells by sulforhodamine B assay; format: functional; procedure, shortened: as §1
PC-3 = experiment: Cytotoxicity against human PC3 cells assessed as cell growth at 80 uM by sulforhodamine B assay relative to control; format: functional; details: read-out: Activity
HCT-15 = experiment: Cytotoxicity against human HCT15 cells assessed as cell growth at 800 nM by sulforhodamine B assay relative to control; format: functional; details: read-out: Activity
HOP-92 = experiment: Cytotoxicity against human HOP92 cells assessed as cell growth at 8 uM by sulforhodamine B assay relative to control; format: functional; details: read-out: Activity
HT-29 = experiment: Cytotoxicity against human HT-29 cells assessed as cell growth at 80 uM by sulforhodamine B assay relative to control; format: functional; details: read-out: Activity
RPMI-8226 [2] = experiment: Cytotoxicity against human RPMI8226 cells by sulforhodamine B assay; format: functional; procedure, shortened: as §2
NCI-H322M = experiment: Cytotoxicity against human NCI-H322M cells assessed as cell growth at 80 uM by sulforhodamine B assay relative to control; format: functional; details: read-out: Activity
KM12 [3] = experiment: Cytotoxicity against human KM12 cells assessed as cell growth at 800 nM by sulforhodamine B assay relative to control; format: functional; details: read-out: Activity
U-251 [4] = experiment: Cytotoxicity against human U251 cells assessed as cell growth at 8 uM by sulforhodamine B assay relative to control; format: functional; details: read-out: Activity
MDA-MB-435 [5] = experiment: Cytotoxicity against human MDA-MB-435 cells assessed as cell growth at 8 nM by sulforhodamine B assay relative to control; format: functional; details: read-out: Activity
A498 = experiment: Cytotoxicity against human A498 cells assessed as cell growth at 8 uM by sulforhodamine B assay relative to control; format: functional; details: read-out: Activity; procedure, shortened: as §1
MDA-MB-231 = experiment: Cytotoxicity against human MDA-MB-231 cells assessed as cell growth at 8 uM by sulforhodamine B assay relative to control; format: functional; details: read-out: Activity
SW-620 = experiment: Cytotoxicity against human SW620 cells by sulforhodamine B assay; format: functional; procedure, shortened: as §2
RXF 393 = experiment: Cytotoxicity against human RXF393 cells assessed as cell growth at 80 nM by sulforhodamine B assay relative to control; format: functional; details: read-out: Activity
Hs-578T = experiment: Cytotoxicity against human Hs578T cells assessed as cell growth at 8 uM by sulforhodamine B assay relative to control; format: functional; details: read-out: Activity
NCI/ADR-RES = experiment: Cytotoxicity against human NCI/ADR-RES cells assessed as cell growth at 80 nM by sulforhodamine B assay relative to control; format: functional; details: read-out: Activity
HCC 2998 = experiment: Cytotoxicity against human HCC2998 cells assessed as cell growth at 8 uM by sulforhodamine B assay relative to control; format: functional; details: read-out: Activity
Malme-3M = experiment: Cytotoxicity against human MALME-3M cells assessed as cell growth at 8 nM by sulforhodamine B assay relative to control; format: functional; details: read-out: Activity
T47D = experiment: Cytotoxicity against human T47D cells by sulforhodamine B assay; format: functional; procedure, shortened: as §2
SN12C [6] = experiment: Cytotoxicity against human SN12C cells by sulforhodamine B assay; format: functional; procedure, shortened: as §2
U-251 [7] = experiment: Cytotoxicity against human U251 cells assessed as cell growth at 80 nM by sulforhodamine B assay relative to control; format: functional; details: read-out: Activity
NCI-H23 [8] = experiment: Cytotoxicity against human NCI-H23 cells assessed as cell growth at 8 uM by sulforhodamine B assay relative to control; format: functional; details: read-out: Activity
IGROV-1 = experiment: Cytotoxicity against human IGROV1 cells assessed as cell growth at 8 nM by sulforhodamine B assay relative to control; format: functional; details: read-out: Activity
M14 = experiment: Cytotoxicity against human M14 cells assessed as cell growth at 8 uM by sulforhodamine B assay relative to control; format: functional; details: read-out: Activity
SR = experiment: Cytotoxicity against human SR cells assessed as cell growth at 8 nM by sulforhodamine B assay relative to control; format: functional; details: read-out: Activity
COLO 205 = experiment: Antitumor activity against human COLO205 cells xenografted in mouse assessed as tumor cell killing at 4.7 mg/kg, ip qd for 4 days by MTT assay; format: functional, organism-based; parameters: dose 4.7 mg/kg
Procedure, shortened: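 Hollow-fiber assay in mice. Tumor lines were grown in RPMI-1640 with 10% FBS and 2 mM glutamine. Cells at 2 × 10^6 cells/ml were loaded into 1 mm PVDF fibers (500,000 Da cutoff), heat-sealed at 2 cm and held 24–48 h at 37 °C, 5% CO2 before implantation. Compound was given IP. Fibers were collected the day after the fourth treatment for MTT (OD 540 nm, group means). A ≥50% cut in percent net growth versus vehicle counted as positive.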

RPMI-8226 [9] = experiment: Cytotoxicity against human RPMI8226 cells assessed as cell growth at 8 uM by sulforhodamine B assay relative to control; format: functional; details: read-out: Activity
NCI-H522 = experiment: Cytotoxicity against human NCI-H522 cells by sulforhodamine B assay; format: functional; procedure, shortened: as §2
UO-31 = experiment: Cytotoxicity against human UO31 cells assessed as cell growth at 800 nM by sulforhodamine B assay relative to control; format: functional; details: read-out: Activity
LOX IMVI = experiment: Cytotoxicity against human LOXIMVI cells by sulforhodamine B assay; format: functional; procedure, shortened: as §2
NCI-H23 [10] = experiment: Cytotoxicity against human NCI-H23 cells by sulforhodamine B assay; format: functional; procedure, shortened: as §2
SN12C [11] = experiment: Cytotoxicity against human SN12C cells assessed as cell growth at 8 nM by sulforhodamine B assay relative to control; format: functional; details: read-out: Activity
BT-549 = experiment: Cytotoxicity against human BT549 cells assessed as cell growth at 8 uM by sulforhodamine B assay relative to control; format: functional; details: read-out: Activity; procedure, shortened: as §1
KM12 [12] = experiment: Cytotoxicity against human KM12 cells assessed as cell growth at 80 nM by sulforhodamine B assay relative to control; format: functional; details: read-out: Activity
Pseudomonas aeruginosa = experiment: Antimicrobial activity against Pseudomonas aeruginosa ATCC 27853 by CLSI method; format: functional, organism-based

C/C=C1\NC(=O)[C@H](Cc2ccccc2)NC(=O)[C@@H](C(C)C)NC(=O)[C@@H]([C@@H](C)CC)NC(=O)[C@H](NC(=O)[C@H](NC(=O)[C@H](CCCNCc2ccc(N3CCOCC3)cc2)NC(=O)[C@H]2CCCN2C(=O)[C@H](NC(=O)[C@@H](NC(=O)[C@@H](NC(=O)[C@H](NC(=O)CCCC(C)C)C(C)C)[C@@H](C)O)C(C)C)C(C)C)[C@@H](C)CC)[C@@H](C)OC(=O)[C@H](C(C)C)NC1=O
growth at 80 µM (ACHN): -76%
GI50 (MDA-MB-435 [1]): 1.29 µM
TGI (MDA-MB-435 [1]; read-out: pTGI (converted)): 2.45 µM
GI50 (NCI-H226): 1.66 µM
TGI (NCI-H226; read-out: pTGI (converted)): 3.39 µM
GI50 (786-0): 1.38 µM
LC50 (786-0): 4.68 µM
TGI (786-0; read-out: pTGI (converted)): 2.57 µM
growth at 80 µM (PC-3): -67%
growth at 0.8 µM (HCT-15): 3%
growth at 8 µM (HOP-92): -2%
growth at 80 µM (HT-29): 8%
GI50 (RPMI-8226 [2]; read-out: GI50): 1.13 µM
TGI (RPMI-8226 [2]; read-out: TGI): 2.51 µM
GI50 (RPMI-8226 [2]; read-out: pGI50 (converted)): 1.12 µM
TGI (RPMI-8226 [2]; read-out: pTGI (converted)): 2.51 µM
growth at 80 µM (NCI-H322M): -18%
growth at 0.8 µM (KM12 [3]): -15%
growth at 8 µM (U-251 [4]): -98%
growth at 0.008 µM (MDA-MB-435 [5]): 103%
growth at 8 µM (A498): -51%
growth at 8 µM (MDA-MB-231): 20%
GI50 (SW-620): 1.05 µM
TGI (SW-620; read-out: pTGI (converted)): 2.04 µM
growth at 0.08 µM (RXF 393): 99%
growth at 8 µM (Hs-578T): -46%
growth at 0.08 µM (NCI/ADR-RES): 82%
growth at 8 µM (HCC 2998): -81%
growth at 0.008 µM (Malme-3M): 100%
GI50 (T47D; read-out: GI50): 0.167 µM
TGI (T47D; read-out: TGI): 0.466 µM
GI50 (T47D; read-out: pGI50 (converted)): 0.166 µM
TGI (T47D; read-out: pTGI (converted)): 0.468 µM
GI50 (SN12C [6]): 1.41 µM
LC50 (SN12C [6]): > 75.9 µM
TGI (SN12C [6]; read-out: pTGI (converted)): 3.31 µM
growth at 0.08 µM (U-251 [7]): 103%
growth at 8 µM (NCI-H23 [8]): -63%
growth at 0.008 µM (IGROV-1): 104%
growth at 8 µM (M14): -89%
growth at 0.008 µM (SR): 103%
Activity (COLO 205): inactive
growth at 8 µM (RPMI-8226 [9]): -68%
GI50 (NCI-H522): 5.01 µM
LC50 (NCI-H522): > 75.9 µM
TGI (NCI-H522; read-out: pTGI (converted)): 33.1 µM
growth at 0.8 µM (UO-31): 96%
GI50 (LOX IMVI): 3.16 µM
LC50 (LOX IMVI): 57.5 µM
TGI (LOX IMVI; read-out: pTGI (converted)): 13.5 µM
GI50 (NCI-H23 [10]): 1.55 µM
LC50 (NCI-H23 [10]): 6.31 µM
TGI (NCI-H23 [10]; read-out: pTGI (converted)): 3.09 µM
growth at 0.008 µM (SN12C [11]): 86%
growth at 8 µM (BT-549): -66%
growth at 0.08 µM (KM12 [12]): 99%
Activity (Pseudomonas aeruginosa): inactive
